Compound activity from PubChem.
SMARCA2 act: increases SMARCA2 function in MMTV reporter cells; MG213 cells, MMTV-luciferase reporter, dexamethasone, overnight; activation, % at 9.1 µM; 370,000 tested, 1% active; in the data active means activation above about 7.8%
H9c2 TAG inh: triacylglycerol accumulation inhibition. H9c2 cells, Nile Red lipid (TAG) fluorescence; cells loaded with 200 µM oleic acid. inhibition, % at 12.5 µM. 230,000 tested, 0.66% active;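 active means pattern-corrected inhibition of lipid staining of at least 50% with the nuclear-stain viability signal not falling by more than 50%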
SR-BI DiI inh: mouse SR-BI HDL lipid transfer inhibition; Q61009; ldlA[mSR-BI] CHO cells, DiI-HDL uptake fluorescence, 3 h; 320,000 tested, 0.96% active; inhibition, % at 12.5 µM; AID 488896;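 active means mean replicate inhibition of at least 70% and a set share of replicates each scoring 70 or more; inconclusive means meets just one of the two criteria; inactive means fails both criteria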
Target sequence (Q61009 whole entry, looked up): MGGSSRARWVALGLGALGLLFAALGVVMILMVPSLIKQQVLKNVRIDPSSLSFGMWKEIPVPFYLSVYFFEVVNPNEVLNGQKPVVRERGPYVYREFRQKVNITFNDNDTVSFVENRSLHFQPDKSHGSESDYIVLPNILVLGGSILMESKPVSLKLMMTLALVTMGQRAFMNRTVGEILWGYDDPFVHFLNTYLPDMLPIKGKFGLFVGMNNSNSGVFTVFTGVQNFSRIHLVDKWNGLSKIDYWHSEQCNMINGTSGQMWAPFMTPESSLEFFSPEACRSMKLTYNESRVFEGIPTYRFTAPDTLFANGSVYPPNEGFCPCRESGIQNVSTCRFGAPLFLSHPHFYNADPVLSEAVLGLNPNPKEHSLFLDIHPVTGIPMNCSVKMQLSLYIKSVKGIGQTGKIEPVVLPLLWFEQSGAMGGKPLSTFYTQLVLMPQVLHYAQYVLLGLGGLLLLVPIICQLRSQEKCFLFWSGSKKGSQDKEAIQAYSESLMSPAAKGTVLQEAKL
Vif inh: inhibitors of HIV Vif | HEK293T cells, Vif self-association by quenched fluorescence, imaging, 24 h | AID 602346 | inhibition, % at 7.49 µM | 340,000 tested, 0.35% active; in the data active means inhibition above about 50%, passing the limit was not always enough; inconclusive means no clear call, values can overlap the other calls; inactive means below about 31%
SR-BI DiI-HDL act: activators of SR-BI mediated HDL lipid uptake; CHO ldlA[mSR-BI] cells, DiI-HDL uptake fluorescence, 3 h; 100 = double the neutral-control signal; 320,000 tested, 0.096% active; AID 504775; activation, % at 12.5 µM;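 active means mean replicate activation of at least 60% and every replicate at or above 60%; inconclusive means mean or all-replicate condition met, but not both; inactive means mean below 60% and not all replicates reaching 60%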
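Assay system: LDL receptor-deficient CHO ldlA cells overexpressing murine SR-BI / Medium: BSA-supplemented, HEPES-buffered Ham's F12, pH 7.4 / Probe or stimulus: DiI-labelled HDL at 10 µg/mL final / Timing: compound with DiI-HDL co-incubation, 3 h at 37 °C / Technique: bottom-read cell fluorescence after medium removal, ex 550/em 595 nm / Measure: HDL uptake via cellular fluorescence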
SMARCA2 act conf: confirmation of SMARCA2 (BRM) function activators; MG213 cells, MMTV-luciferase with dexamethasone, luminescence, overnight; MG213 cells expressing E1A, Rb sequestered; DMSO wells 0%, reference activator 100%; shares compounds with SMARCA2 act; 3,500 tested, 30% active; activation, % at 9.1 µM;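 active means activation above its plate's cutoff, the mean activation of tested wells plus 3 SD, cut at about 7.9% in these data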
GAL4-VP16 Luc: GAL4-VP16 reporter activation counter-screen; activation, % at 9.1 µM; shares compounds with SMARCA2 act; 3,500 tested, 41% active; AID 686939; HEK293 GAL4-VP16 pG5luc reporter, luciferase luminescence; scaled: DMSO wells 0%, SAHA wells 100%;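 active means activation above the solvent-only control well mean plus 3 SD, averaged across control plates, cut at about 5.2% in these data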
A number is an active result; – = inactive; ? = inconclusive; · = no result given. The list is not random: actives were taken first. Their share in the collection is about 2.5%.

SMILES	SMARCA2 act	H9c2 TAG inh	SR-BI DiI inh	Vif inh	SR-BI DiI-HDL act	SMARCA2 act conf	GAL4-VP16 Luc
C[C@H]1NS(=O)(=O)c2cccc(Cl)c2O[C@@H]1c1ccccc1	–	·	·	·	·	·	·
COC(=O)[C@]12C[C@H](CC(=O)NCCC(C)C)C(=O)N(CCC3=CCCCC3)C1=C[C@H](COCc1ccccc1)O[C@@H]2C	–	·	·	·	·	·	·
Cc1cccc(-n2[nH]c3c4c(ccc3c2=O)C(=O)c2ccccc2C4=O)c1	8.3	·	–	–	–	–	–
CN(CC(=O)Nc1ccccc1C(F)(F)F)C(=O)c1ccc(-c2ccc(Cl)cc2)o1	–	–	–	–	–	·	·
CCOc1ccc(-c2ccc(SCC(=O)NC3CCCCC3)nn2)cc1	8.5	–	–	–	–	–	8.9
CCN1CCN(Cc2ccc(NC(=O)c3cc(NC(=O)c4ccc5n[nH]nc5c4)cc(OC)c3)cc2C(F)(F)F)CC1	–	–	–	–	–	·	·
COc1ccc(-c2cc3c(nn2)-c2ccccc2C3=O)cc1	11.3	–	–	–	–	8.7	5.2
O=C(CC1(O)C(=O)Nc2cc(Cl)cc(Cl)c21)c1ccncc1 (stereo not given)	11	·	–	–	–	–	–
Cc1nc(SCC(=O)c2cccs2)c2oc3ccccc3c2n1	8.5	·	–	–	–	–	10.5
COc1ccccc1N(Cc1cc(=O)[nH]c2ccccc12)C(=O)c1ccccc1	9.8	–	·	–	·	–	–
COc1cccc(N2CCN(C(=O)CCn3nnc4ccccc43)CC2)c1	9.4	·	·	·	·	–	–
Nc1ccc(C(=O)NN2C(=O)[C@H](Cl)C2c2ccc(Cl)cc2)cc1 (stereo not given in full)	8.3	–	–	–	–	–	–
CN(C)c1ccc(C=c2c3ccccc3n3c2cc(-c2ccccc2)[n+]3C)cc1	–	–	–	–	–	·	·
O=C(Oc1c(CN2CCOCC2)cc(Cl)c2cccnc12)c1ccccc1Br	8.7	–	·	–	·	23.7	–
CC(NC(=O)COC(=O)c1cc([N+](=O)[O-])ccc1N1CCOCC1)c1ccc(F)cc1 (stereo not given)	–	–	–	–	–	·	·
NC(=Nc1ccccc1)NC(=O)c1nc(Cl)c(N)nc1N	9.2	–	–	–	–	27	11
Cc1cccc(OCCCn2c(=O)sc3ccccc32)c1	–	–	–	·	–	·	·
CCN(CC)C(=O)COc1ccc(-c2nnc(N3CCCCC3)c3ccccc23)cc1	–	–	–	–	–	·	·
Cc1ccc(C#N)c(SCC(=O)Nc2nccs2)n1	14	–	–	–	–	–	–
Cc1ccc(/C=C2\SC(=O)N(CCC(=O)N3CCN(C)CC3)C2=O)cc1	8.9	·	–	–	–	–	6.6
O=c1c2ccccc2sn1-c1cccc(Cl)c1	13	–	·	–	·	–	–
O=S(=O)(c1cccc2cccnc12)N1CCC(c2cn3ccccc3n2)CC1	–	·	·	·	·	·	·
NNC(=O)c1oc2nc(-c3cccs3)cc(-c3ccco3)c2c1N	–	·	–	–	–	·	·
O=C(/C=C/c1ccc(O)cc1)c1ccc(O)cc1O	8.1	–	–	–	–	10.5	–
Cc1cc(C(=O)O/N=C(\N)c2ccncc2)ccc1[N+](=O)[O-]	14	–	–	–	–	–	5.2
SMILES	SMARCA2 act	H9c2 TAG inh	SR-BI DiI inh	Vif inh	SR-BI DiI-HDL act	SMARCA2 act conf	GAL4-VP16 Luc
Cc1ncoc1C(=O)N1CCCC(C(=O)c2cccc(OC(C)C)c2)C1 (stereo not given)	–	–	–	–	–	·	·
Cc1cccc(OCCN2C(=O)c3ccccc3C2=O)c1	9.6	–	–	–	–	–	–
CCOC(=O)N1CCC(NC(=O)CN2C(=O)C(CC)Oc3ccc(C)cc32)CC1 (stereo not given)	–	·	–	–	–	·	·
O=C(NC(=S)NC(=O)c1ccccc1F)c1ccccc1F	10.0	·	–	–	–	–	–
Cc1ccccc1N/C(SCc1cccc(Br)c1)=C(/C#N)C(N)=O	9.7	·	–	–	–	–	–
CC(=O)Nc1cccc(C(=O)N/N=C/c2cccc(C)n2)c1	11	·	–	–	–	–	–
COc1ccc(OC(=O)Nc2ccccc2)cc1	–	·	–	–	–	·	·
